Assay results reported in the M2OR odorant receptor database.

biological target: T1, OR2AG1 (Homo sapiens) (UniProt Q9H205); settings: stereoisomer not certain
T1 sequence (whole entry): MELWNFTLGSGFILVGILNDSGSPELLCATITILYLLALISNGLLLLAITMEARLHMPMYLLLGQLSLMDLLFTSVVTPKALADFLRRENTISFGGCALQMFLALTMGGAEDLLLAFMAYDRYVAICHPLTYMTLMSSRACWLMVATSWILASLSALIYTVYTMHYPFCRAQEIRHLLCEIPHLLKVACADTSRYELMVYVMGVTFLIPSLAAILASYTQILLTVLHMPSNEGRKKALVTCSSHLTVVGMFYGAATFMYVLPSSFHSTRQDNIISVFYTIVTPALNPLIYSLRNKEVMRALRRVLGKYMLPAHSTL
Method in brief: (§1)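 Assay methods differ from source to source, frequently being transient luciferase assays in mammalian cell lines. For each receptor–molecule pair, the label responsive (active) applies when the original authors judged the measured signal statistically different from baseline, and non-responsive (inactive) applies otherwise.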

Odorant receptor agonist call, inactive:
CCCCCOC(=O)CCC
CCCC(C)C1OCC(C)(CCC)CO1 (stereo unspecified)
CC(C)C1OC(C)(C)OCC1(C)C (stereo unspecified)

biological target: T2, OR2B11 (Homo sapiens) (UniProt Q5JQS5); settings: stereoisomer not certain
T2 sequence (whole entry): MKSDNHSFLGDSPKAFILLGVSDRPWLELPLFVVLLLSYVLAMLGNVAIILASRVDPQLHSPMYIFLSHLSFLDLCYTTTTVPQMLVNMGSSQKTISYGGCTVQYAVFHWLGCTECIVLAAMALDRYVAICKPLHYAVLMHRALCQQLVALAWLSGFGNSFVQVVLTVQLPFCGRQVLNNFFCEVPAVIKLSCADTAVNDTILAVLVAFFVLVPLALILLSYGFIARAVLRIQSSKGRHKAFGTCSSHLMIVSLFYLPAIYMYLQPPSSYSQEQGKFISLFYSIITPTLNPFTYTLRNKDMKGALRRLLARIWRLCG
Method in brief: as §1

Odorant receptor agonist call, active:
c1coc(CSSCc2ccco2)c1
O=c1ccc2ccccc2o1
C1CCC(SSC2CCCCC2)CC1
